Screens deposited in PubChem by Johns Hopkins Ion Channel Center.
A selection: hits, their analogues and other compounds. The true share with any hit is near 3.8%.
KCNK9 block – KCNK9 potassium channel inhibitors, primary screen, HEK293 cells, thallium flux; B-score at 10 µM; FluxOR thallium flux fluorescence; active compounds read low; AID 488922, 2010; Potassium channel subfamily K member 9 (Homo sapiens), Q9NPC2; actives 1.2% (n = 310,000);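 active means ratio B-score over 3 SD below the library mean, with starting fluorescence within 5 SD of its mean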;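 further: negative B-score means less thallium flux so channel inhibition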
Target sequence (Q9NPC2 whole entry, looked up): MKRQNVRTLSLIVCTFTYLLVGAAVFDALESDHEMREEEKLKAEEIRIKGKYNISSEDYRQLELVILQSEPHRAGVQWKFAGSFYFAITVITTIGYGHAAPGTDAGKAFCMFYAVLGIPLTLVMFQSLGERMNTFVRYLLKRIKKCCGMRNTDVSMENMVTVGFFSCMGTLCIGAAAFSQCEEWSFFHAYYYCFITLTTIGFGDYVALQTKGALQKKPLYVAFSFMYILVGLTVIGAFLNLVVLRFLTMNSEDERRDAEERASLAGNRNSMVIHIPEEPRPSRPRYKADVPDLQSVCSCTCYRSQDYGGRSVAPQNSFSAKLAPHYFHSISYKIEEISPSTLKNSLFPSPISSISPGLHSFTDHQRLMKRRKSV
KCNQ1 block – inhibitors of human KCNQ1 channel, primary screen, cell-based, thallium flux, high-throughput | CHO-K1 KCNQ1, FluxOR thallium flux fluorescence; active compounds read high | B-score at 10 µM | actives 1.3% (n = 310,000);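 active means compounds whose thallium flux B-score, printed positive for inhibition, exceeds three library SD while starting fluorescence stays within three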;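 further: channel opened by potassium depolarization with thallium stimulus after 20 min compound exposure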
Kir21 inh – inhibitors of mouse Kir2.1 inward-rectifier potassium channel; HEK293-Kir2.1, FluxOR thallium flux fluorescence; active compounds read low; B-score at 10 µM; AID 1672, 2009; actives 0.85% (n = 310,000); Inward rectifier potassium channel 2 (Mus musculus), P35561;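 active means fluorescence ratio B-score at or below minus 3 SD of library scores, with starting-brightness B-score within 2 SD, cut at about -4.2 in these data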;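 further: channel flux triggered by added potassium and thallium sulfate stimulus; B-score of peak minus minimum fluorescence over baseline after thallium stimulus; more negative B-score means stronger Kir2.1 block with less thallium influx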
KCNQ1 pot – potentiators or activators of KCNQ1 channel, primary screen, cell-based, thallium flux, high-throughput; Potassium voltage-gated channel subfamily KQT member 1 (Homo sapiens), P51787; CHO-K1 KCNQ1, thallium flux FluxOR fluorescence; active compounds read high; B-score at 10 µM; actives 0.35% (n = 310,000);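 active means fluorescence ratio B-score, a plate-corrected score, at least three library SD, with initial intensity B-score within 5 SD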
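Assay system: CHO-K1 cells stably expressing KCNQ1; Medium: assay buffer with matched DMSO; Also added: K+/Tl+ depolarizing stimulus; Dosing: single dose; Timing: dye 90 min, compound 20 min, room temperature; Measured by: kinetic FluxOR thallium fluorescence, 10-s 1-Hz baseline, 110-s post-stimulus read; Read-out: peak-minus-minimum fluorescence over initial fluorescence, negative-control normalized, B-scored.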
hERG rescue – hERG rescue from dofetilide block, primary screen, cell-based, CHO-hERG, FluxOR thallium flux, dofetilide IC70; dofetilide IC70 present; actives 0.51% (n = 310,000); activation (rescue from dofetilide block), less the hit threshold, % at 10 µM; Voltage-gated inwardly rectifying potassium channel KCNH2 (Homo sapiens), Q12809;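 active means activation above the mean of controls blocked by dofetilide plus 5 SD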;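 further: thallium influx through hERG after potassium depolarization seen as dye fluorescence rise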
KCNK3 inh – human KCNK3 channel inhibitors, primary screen, CHO cells, FluxOR thallium flux, B-score; Potassium channel subfamily K member 3 (Homo sapiens), O14649; FluxOR fluorescence; active compounds read low; actives 0.84% (n = 340,000); B-score at 10 µM;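 active means B-score under library mean minus 4 SD, starting fluorescence ratio at most library mean plus 5 SD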;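 further: more negative B-score means stronger inhibition of thallium flux through KCNK3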
KCNK9 block conf – KCNK9 potassium channel inhibitors, confirmation, HEK293 cells, thallium flux, duplicate; shares compounds with KCNK9 block; FluxOR thallium flux fluorescence; inhibition, % at 10 µM; actives 43% (n = 4,900);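 active means thallium signal inhibited by more than 5 SD of the compound-free buffer control wells, on both duplicate plates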;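 further: 0% = assay buffer control wells without compound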
Kir21 sel – mouse Kir2.1 channel inhibition, confirmation, selectivity assay for KCNK9 modulator project, cell-based, HEK293, thallium flux; actives 4% (n = 4,900); Kir2.1 cells, FluxOR thallium flux fluorescence; inhibition, % at 10 µM; shares compounds with KCNK9 block;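 active means thallium signal drop more than 5 SD beyond the mean of the no-compound control wells, seen in both duplicate plates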;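 further: signal is fluorescence rise after thallium addition divided by baseline fluorescence; plate controls were assay buffer only for no effect and full block by chlorpromazine control for full effect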
KCNK9 uninduced – thallium flux in non-induced HEK293 cells, confirmation, counter-screen for KCNK9 inhibitor project, cell-based, second counter screen, non-induced KCNK9-HEK293; shares compounds with KCNK9 block; FluxOR thallium flux; inhibition, % at 10 µM; actives 40% (n = 4,900); AID 492997, 2010;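 active means thallium signal drop beyond 5 SD of the untreated control mean, on both duplicate plates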;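 further: plate controls were buffer only IC0 wells for no effect and SID17386958 at its maximal inhibitory level for full effect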
* = called active by the depositor; i = inactive; nt = no result given.

SMILES | KCNK9 block | KCNQ1 block | Kir21 inh | KCNQ1 pot | hERG rescue | KCNK3 inh | KCNK9 block conf | Kir21 sel | KCNK9 uninduced
O=C(c1ccccc1)c1ccc2cc(O)ccc2c1 | i | i | 2.5 | i | -13 | i | i | i | i
COc1ccc(OC)c(C(c2nnnn2C2CCCC2)N2CCN(c3ccccc3)CC2)c1 (centres undefined) | -8.6* | i | 0.09 | i | -8 | i | 58%* | i | 43%*
CN(CC1CCOCC1)C(=O)CC1C(=O)NCCN1CC1CCCCC1 (centres undefined) | i | i | -0.76 | i | -1 | i | nt | nt | nt
O=C(Nc1ccncc1Cl)c1ccncc1 | i | i | 1.1 | i | -13 | i | nt | nt | nt
COc1ccc([C@H]2CC(=O)C=C(c3cc(C=O)ccc3OC)C2)cc1 | nt | nt | nt | nt | nt | i | nt | nt | nt
O=C(COc1ccccc1C(=O)Nc1ccccc1)NCCc1ccccc1 | i | i | -0.58 | i | -9 | i | nt | nt | nt
O=c1[nH]c2c(cnn2-c2ccc(Cl)cc2)c(=O)n1-c1cccc(Cl)c1 | i | i | 3 | i | -8 | i | nt | nt | nt
Cc1cccc2cc(CN(C(=S)NCC(C)C)C3CCCC3)c(=O)[nH]c12 | i | i | -0.4 | i | -5 | i | nt | nt | nt
Cc1cccc(CN2CCCC(C(=O)N3CCc4ccccc4C3)C2)c1 (centres undefined) | i | i | -2.1 | i | -13 | i | i | i | i
CC(C)(C)N1C(=O)[C@H]2[C@@H](c3ccc(Br)cc3)N3C(=O)N(c4cccc(Cl)c4)C(=O)[C@@]3(Cc3ccccc3)[C@H]2C1=O | -8.4* | i | -0.55 | i | -5 | i | i | i | 26%*
Fc1ccc(N2N=C(c3cccs3)CC2c2ccccc2)cc1 (centres undefined) | -11* | i | -0.32 | i | -13 | i | 50%* | i | 45%*
CCN(CC)C(=O)N1c2ccccc2C=Cc2ccccc21 | -8.2* | i | -0.74 | i | -10 | i | 42%* | i | 30%*
COC1CCCN(Cc2nc(Cc3ccccc3F)no2)C1 (centres undefined) | i | i | 0.83 | i | -8 | i | nt | nt | nt
CC(C)(C)c1ccc(C(=O)NCC2CCCN2S(=O)(=O)c2ccccc2)cc1 (centres undefined) | i | i | -0.04 | i | -14 | i | i | i | i
COC(=O)C1=C(C(=O)OC)[C@@H]2N(C)c3ccc(OC)cc3[C@@]23C[C@@H](C(=O)OC)N(C(=O)COCc2ccccc2)C3=N1 | i | i | 1.1 | i | -5 | nt | nt | nt | nt
Cc1cc(NC(=O)CSCC(=O)N(C)Cc2c(F)cccc2Cl)no1 | i | i | -0.01 | i | -6 | i | nt | nt | nt
CCOc1ccccc1CNC(=O)C1CCCN(c2nnc(C)c3c(C)n(-c4ccccc4)nc23)C1 (centres undefined) | i | i | 0.51 | i | -10 | i | nt | nt | nt
COc1cccc(/C=N/NC(=O)c2nc(-c3ccccc3)cc(-c3ccccc3)n2)c1 | -8.5* | i | -0.2 | i | -20 | i | 34%* | i | i
Cn1c(Oc2ccc(F)cc2F)c(C=O)c2ccccc21 | i | i | -1 | i | -29 | i | nt | nt | nt
Cc1c(C)n(C(=O)CN2CCN(c3ccccn3)CC2)c2ccccc12 | i | i | 0.14 | i | -16 | i | i | i | i
O=C(COc1ccc2c(c1)CCC2)N1CCN(c2ccccc2F)CC1 | i | i | -1.5 | i | -6 | i | i | i | i
COc1ccc(C(C)=O)cc1COc1ccc(Cl)cc1Cl | -14* | i | 0.74 | i | 0 | i | 50%* | i | 37%*
COC(=O)CN(C)C(=O)c1ccc2nc(Cc3cccc(Cl)c3)oc2c1 | i | i | 0.29 | i | -6 | i | nt | nt | nt
N/C(Cc1ccc([N+](=O)[O-])cc1)=N\OC(=O)COc1cccc2ccccc12 | -8.3* | i | -0.49 | i | -9 | i | i | i | 37%*
CC(C)=CCC[C@](C)(O[C@@H]1O[C@H](CO[C@@H]2O[C@H](CO)[C@@H](O)[C@H](O)[C@H]2O)[C@@H](O)[C@H](O)[C@H]1O)C1CC[C@]2(C)C1C(=O)CC1[C@@]3(C)CC[C@H](O[C@H]4O[C@@H](CO)[C@H](O)[C@@H](O)[C@@H]4O)C(C)(C)C3CC[C@]12C (some centres undefined) | nt | nt | nt | nt | nt | i | nt | nt | nt
SMILES | KCNK9 block | KCNQ1 block | Kir21 inh | KCNQ1 pot | hERG rescue | KCNK3 inh | KCNK9 block conf | Kir21 sel | KCNK9 uninduced
Fc1ccccc1N1CCN(C2CCCN(Cc3cccc(C(F)(F)F)c3)C2)CC1 (centres undefined) | i | i | -2 | i | -13 | i | i | i | i
O=C(Nc1ccc(F)cc1)Nc1cccnc1 | i | i | -1.2 | i | -9 | i | nt | nt | nt
COc1ccc(OCC(=O)Nc2c(C(=O)N(CCN(C)C)Cc3ccco3)oc3ccccc23)cc1 | i | i | -2.7 | i | -24 | i | nt | nt | nt
COc1ccc(C)cc1Nc1n[n+](-c2ccccc2)c(-c2c(Cl)cccc2Cl)s1 | -15* | 11* | -3.5 | i | -32 | nt | 64%* | 33%* | 36%*
COc1ccccc1NC(=O)c1ccccc1NS(C)(=O)=O | i | i | 1.1 | i | -8 | i | nt | nt | nt
O=S(=O)(c1ccccc1F)N1CCN(CCc2ccccc2)CC1 | i | i | 1.4 | i | -10 | i | i | i | i
C=CCn1cnc2scc(-c3ccc(C)c(C)c3)c2c1=O | i | i | -1 | i | -4 | i | i | i | i
CC(=O)Oc1cccc(Nc2ncnc3ccccc23)c1 | i | i | -0.89 | i | -6 | i | nt | nt | nt
